One data set is filed under the species Homo sapiens. Briefly: Inhibition of human platelet aggregation induced by ADP after 3 min incubation with platelet rich plasma. The format is functional. To be noted: 0.05 h. In outline: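 Human platelet-rich plasma was preincubated with drug for 3 min (standard) or 15 min, then aggregation was induced with 5.86 μM ADP. Aggregation at a range of drug concentrations was compared with vehicle-treated controls, and IC50 was taken from dose-response curves. Values are single, duplicate or triplicate (with SD) determinations.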

The nature of data set [1]: Aqueous solubility. In kind it is physicochemical. The following applies: read-out: S. In outline: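 A 10-mg sample was placed in 0.5 mL water and diluted stepwise up to 10 mL, or until it dissolved. Solubility is reported in mg/mL.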

Among the data in ChEMBL document CHEMBL1126868, “Inhibitors of blood platelet cAMP phosphodiesterase. 4. Structural variation of the side-chain terminus of water-soluble 1,3-dihydro-2H-imidazo[4,5-b]quinolin-2-one derivatives” (J Med Chem, 1993) are IC50 and solubility values, retold here.

A value given as a limit tells only on which side of the number the result lay.

Consider `CCOC(=O)N1CCC(S(=O)(=O)CCCOc2ccc3[nH]c4nc(O)nc-4cc3c2)CC1`, for which the IC50 in the data set filed under Homo sapiens came out at 650 nM. Moreover, in data set [1], the solubility was less than 1000 µg/mL.

`CCOC(=O)N1CCC(S(=O)(=O)CCCCOc2ccc3[nH]c4nc(O)nc-4cc3c2)CC1` registered an IC50 in the data set filed under Homo sapiens of 410 nM. Besides, the solubility in data set [1] was less than 1000 µg/mL.

In the data set listed under Homo sapiens, `CCOC(=O)N1CCC(n2nnnc2CCCOc2ccc3[nH]c4nc(O)nc-4cc3c2)CC1` displayed an IC50 of 420 nM. Moreover, the solubility in data set [1] was less than 1000 µg/mL.

In the data set filed under Homo sapiens, `Cl.O=C(NCCCOc1ccc2[nH]c3nc(O)nc-3cc2c1)N1CCN(CC2CCCCCC2)CC1` came in with an IC50 of 54 nM. In addition, in data set [1], the solubility amounted to 2000 µg/mL.

For `Cl.O=S(=O)(CCCCOc1ccc2[nH]c3nc(O)nc-3cc2c1)C1CCN(CC2CCCCC2)CC1`, in the data set filed under Homo sapiens, the IC50 amounted to 30 nM. The solubility in data set [1] is 2000 µg/mL.

In the data set listed under Homo sapiens, `Cl.O=C(NCCCOc1ccc2[nH]c3nc(O)nc-3cc2c1)N1CCN(CC2CCCC2)CC1` returned an IC50 of 94 nM. Further, the solubility in data set [1] was determined as 700 µg/mL.

`Cl.O=S(=O)(CCCOc1ccc2[nH]c3nc(O)nc-3cc2c1)C1CCN(CC2CCCCO2)CC1` (stereo not drawn) displayed an IC50 in the data set filed under Homo sapiens of 34 nM. In addition, the solubility in data set [1] was greater than 10000 µg/mL.

Take `Cl.Oc1nc2cc3cc(OCCCc4nnnn4C4CCN(CC5CCCC5)CC4)ccc3[nH]c-2n1`: the IC50 in the data set listed under Homo sapiens turned out to be 9 nM. For the same molecule, in data set [1], the solubility was found to be 3000 µg/mL.

`Cl.O=S(=O)(CCCOc1ccc2[nH]c3nc(O)nc-3cc2c1)C1CCN(CCc2ccccc2)CC1`: the IC50 in the data set listed under Homo sapiens was determined as 130 nM. In data set [1], the solubility was less than 5000 µg/mL.

In the case of `Cl.O=S(=O)(CCCOc1ccc2[nH]c3nc(O)nc-3cc2c1)C1CCN(Cc2cccc(C(F)(F)F)c2)CC1`, in the data set filed under Homo sapiens, the IC50 was 38 nM. The solubility in data set [1] is less than 5000 µg/mL.

In turn, `Cl.O=S(=O)(CCCCOc1ccc2[nH]c3nc(O)nc-3cc2c1)C1CCN(Cc2ccc(F)cc2)CC1` showed an IC50 in the data set filed under Homo sapiens of 67 nM. Also, the solubility in data set [1] came to 2000 µg/mL.

Turning to `Cl.Oc1nc2cc3cc(OCCCc4nnnn4C4CCN(CC5CCCCCC5)CC4)ccc3[nH]c-2n1`, the IC50 in the data set listed under Homo sapiens amounted to 17 nM. Also, in data set [1], the solubility amounted to 1000 µg/mL.

In turn, `Cl.O=S(=O)(CCCOc1ccc2[nH]c3nc(O)nc-3cc2c1)N1CCN(CCc2ccccc2)CC1` returned an IC50 in the data set filed under Homo sapiens of 1040 nM. The solubility in data set [1] is less than 10000 µg/mL.

`CCC(CC)CN1CCC(n2nnnc2CCCCOc2ccc3[nH]c4nc(O)nc-4cc3c2)CC1.Cl`: half-maximal inhibition in the data set listed under Homo sapiens (IC50) required 12 nM. Further, the solubility in data set [1] was greater than 5000 µg/mL.

In the data set listed under Homo sapiens, `Cl.Oc1nc2cc3cc(OCCCCc4nnnn4C4CCN(Cc5ccc(F)cc5)CC4)ccc3[nH]c-2n1` gave an IC50 of 51 nM. Besides, in data set [1], the solubility was greater than 5000 µg/mL.

Take `CCCC(CCC)CN1CCC(n2nnnc2CCCOc2ccc3[nH]c4nc(O)nc-4cc3c2)CC1.Cl`: in the data set listed under Homo sapiens, the IC50 worked out at 82 nM. For the same molecule, the solubility in data set [1] came to 2000 µg/mL.

The molecule `CC(C)CN1CCC(n2nnnc2CCCCOc2ccc3[nH]c4nc(O)nc-4cc3c2)CC1.Cl` displayed an IC50 in the data set filed under Homo sapiens of 9 nM. The solubility in data set [1] was greater than 10000 µg/mL.

The molecule `Cl.O=S(=O)(CCCOc1ccc2[nH]c3nc(O)nc-3cc2c1)C1CCN(CCC2CCCCC2)CC1` gave an IC50 in the data set listed under Homo sapiens of 48 nM. In addition, the solubility in data set [1] is less than 5000 µg/mL.

With `Cl.Oc1nc2cc3cc(OCCCCc4nnnn4C4CCNCC4)ccc3[nH]c-2n1`, inhibition in the data set filed under Homo sapiens was half-maximal at 5330 nM (IC50). Besides, the solubility in data set [1] worked out at 5000 µg/mL.

The molecule `Cl.Oc1nc2cc3cc(OCCCc4nnnn4C4CCNCC4)ccc3[nH]c-2n1` returned an IC50 in the data set filed under Homo sapiens of 11600 nM. The solubility in data set [1] is greater than 20000 µg/mL.

As for `Cl.O=C(NCCCOc1ccc2[nH]c3nc(O)nc-3cc2c1)N1CCN(CCC2CCCCC2)CC1`, in the data set filed under Homo sapiens, 72 nM corresponded to half-maximal inhibition (IC50). For the same molecule, the solubility in data set [1] turned out to be 500 µg/mL.

Regarding `Cl.O=C(NCCCOc1ccc2[nH]c3nc(O)nc-3cc2c1)N1CCN(Cc2cccs2)CC1`, the IC50 in the data set listed under Homo sapiens was 160 nM. Besides, in data set [1], the solubility is greater than 10000 µg/mL.

The molecule `Cl.Oc1nc2cc3cc(OCCCCc4nnnn4C4CCN(CC5CCCCC5)CC4)ccc3[nH]c-2n1` showed an IC50 in the data set listed under Homo sapiens of 20 nM. In addition, in data set [1], the solubility was greater than 5000 µg/mL.

As to `Cl.O=C(NCCCOc1ccc2[nH]c3nc(O)nc-3cc2c1)N1CCN(c2ncccn2)CC1`, the IC50 in the data set filed under Homo sapiens worked out at 320 nM. In addition, the solubility in data set [1] was 100 µg/mL.

In the case of `Cl.O=C(NCCCOc1ccc2[nH]c3nc(O)nc-3cc2c1)N1CCN(CC2CCCCO2)CC1` (stereo not drawn), in the data set listed under Homo sapiens, half-maximal inhibition (IC50) was put at 160 nM. In data set [1], the solubility was greater than 20000 µg/mL.

Turning to `Cl.O=C(NCCCOc1ccc2[nH]c3nc(O)nc-3cc2c1)N1CCN(CCc2ccccc2)CC1`, the IC50 in the data set listed under Homo sapiens stood at 300 nM. The solubility in data set [1] worked out at 250 µg/mL.

As for `Cl.O=C(NCCCOc1ccc2[nH]c3nc(O)nc-3cc2c1)N1CCN(Cc2ccsc2)CC1`, the IC50 in the data set listed under Homo sapiens came to 280 nM. For the same molecule, the solubility in data set [1] amounted to 3000 µg/mL.

For the molecule `Cl.O=C(NCCCOc1ccc2[nH]c3nc(O)nc-3cc2c1)N1CCNCC1`, the IC50 in the data set filed under Homo sapiens was 8150 nM. Further, in data set [1], the solubility was greater than 20000 µg/mL.

The molecule `Cl.O=S(=O)(CCCOc1ccc2[nH]c3nc(O)nc-3cc2c1)N1CCN(CCC2CCCCC2)CC1` yielded an IC50 in the data set filed under Homo sapiens of 2040 nM. Besides, the solubility in data set [1] was less than 5000 µg/mL.

In the case of `Cl.O=C(NCCCOc1ccc2[nH]c3nc(O)nc-3cc2c1)N1CCN(c2ccccn2)CC1`, the half-maximal inhibitory concentration (IC50) in the data set listed under Homo sapiens is 690 nM. Further, the solubility in data set [1] came out at 500 µg/mL.

Molecule `Cl.O=S(=O)(CCCOc1ccc2[nH]c3nc(O)nc-3cc2c1)C1CCNCC1` came in with an IC50 in the data set filed under Homo sapiens greater than 66000 nM. Moreover, the solubility in data set [1] was greater than 10000 µg/mL.

In the data set filed under Homo sapiens, `Cl.O=S(=O)(CCCCOc1ccc2[nH]c3nc(O)nc-3cc2c1)C1CCNCC1` returned an IC50 of 14800 nM. In addition, the solubility in data set [1] is greater than 10000 µg/mL.

Molecule `CCCC(CCC)CN1CCN(C(=O)NCCCOc2ccc3[nH]c4nc(O)nc-4cc3c2)CC1.Cl` had an IC50 in the data set listed under Homo sapiens of 130 nM. Also, the solubility in data set [1] came to 500 µg/mL.

`Cl.O=C(NCCCOc1ccc2[nH]c3nc(O)nc-3cc2c1)N1CCC(N2CCCCC2)CC1` came in with an IC50 in the data set listed under Homo sapiens of 9860 nM. Besides, the solubility in data set [1] is greater than 20000 µg/mL.

In the data set listed under Homo sapiens, `Cl.O=S(=O)(CCCOc1ccc2[nH]c3nc(O)nc-3cc2c1)N1CCN(c2nc3ccccc3o2)CC1` had an IC50 of 2410 nM. In data set [1], the solubility was greater than 20000 µg/mL.

Turning to `Cl.O=S(=O)(CCCOc1ccc2[nH]c3nc(O)nc-3cc2c1)N1CCN(c2nc3ccccc3s2)CC1`, inhibition in the data set listed under Homo sapiens was half-maximal at 4880 nM (IC50). In addition, in data set [1], the solubility was determined as 1000 µg/mL.

On to `CC(C)CN1CCC(n2nnnc2CCCOc2ccc3[nH]c4nc(O)nc-4cc3c2)CC1.Cl`, for which, in the data set filed under Homo sapiens, half-maximal inhibition (IC50) was put at 9.4 nM. The solubility in data set [1] was greater than 10000 µg/mL.

`CCCC(CCC)CN1CCC(S(=O)(=O)CCCOc2ccc3[nH]c4nc(O)nc-4cc3c2)CC1.Cl`: the IC50 in the data set filed under Homo sapiens was 230 nM. In addition, in data set [1], the solubility came to 1000 µg/mL.

In the data set filed under Homo sapiens, `Cl.Oc1nc2cc3cc(OCCCc4nnnn4C4CCN(CC5CCCCO5)CC4)ccc3[nH]c-2n1` (stereo not drawn) returned an IC50 of 71 nM. Moreover, the solubility in data set [1] is greater than 10000 µg/mL.

As to `CC(C)CN1CCC(S(=O)(=O)CCCOc2ccc3[nH]c4nc(O)nc-4cc3c2)CC1.Cl`, in the data set filed under Homo sapiens, the IC50 is 27 nM. The solubility in data set [1] was greater than 10000 µg/mL.

The molecule `Cl.O=S(=O)(CCCOc1ccc2[nH]c3nc(O)nc-3cc2c1)N1CCN(Cc2cccc(C(F)(F)F)c2)CC1` displayed an IC50 in the data set listed under Homo sapiens of 320 nM. For the same molecule, the solubility in data set [1] turned out to be 2000 µg/mL.

`Cl.O=S(=O)(CCCOc1ccc2[nH]c3nc(O)nc-3cc2c1)N1CCNCC1` returned an IC50 in the data set listed under Homo sapiens of 15500 nM. For the same molecule, the solubility in data set [1] was greater than 20000 µg/mL.

As for `Cl.Cl.O=S(=O)(CCCOc1ccc2[nH]c3nc(O)nc-3cc2c1)N1CCN(Cc2ccc(Cl)cc2)CC1`, in the data set filed under Homo sapiens, the IC50 was found to be 530 nM. Besides, the solubility in data set [1] was greater than 20000 µg/mL.

Regarding `O=CN1CCN(S(=O)(=O)CCCOc2ccc3[nH]c4nc(O)nc-4cc3c2)CC1`, the IC50 in the data set filed under Homo sapiens turned out to be 13000 nM. Also, the solubility in data set [1] is less than 1000 µg/mL.

In general, IC50 refers to the concentration at which inhibition is half-maximal. Lower therefore signals greater potency.
